The record followed here is ChEMBL document CHEMBL1275344, “Synthesis and antimalarial assessment of a new series of orally active amino-functionalized spiro 1,2,4-trioxanes” (J Med Chem, 2010).

Data set [1] deals with Plasmodium yoelii nigeriensis. As to the kind of experiment: Antimalarial activity against multidrug-resistant Plasmodium yoelii nigeriensis infected in Swiss mice (Mus musculus) assessed as suppression of parasitaemia at 96 mg/kg, perorally for 4 days relative to control. Format: functional. To be noted: route oral. In short, it runs like this: (§1)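 Swiss mice of either sex (20 ± 2 g) infected intraperitoneally with 1 × 10⁶ MDR P. yoelii nigeriensis parasites on day 0. Five mice per dose group, given oral doses in groundnut oil, twice daily on days 0–3. Parasitaemia read from day-4 thin blood smears. Suppression = [(C − T)/C] × 100, with C and T the control and treated parasitaemia. 100% means no parasites seen in 50 oil-immersion fields.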

The subject of data set [2] is Plasmodium yoelii nigeriensis. Put plainly: Antimalarial activity against multidrug-resistant Plasmodium yoelii nigeriensis infected in Swiss mice (Mus musculus) assessed as suppression of parasitaemia at 48 mg/kg, peroral for 4 days relative to control. Format: functional. Conditions: route oral. In short, it runs like this:
as §1

Data set [3] has as its system Plasmodium yoelii nigeriensis. Put plainly: Antimalarial activity against multidrug-resistant Plasmodium yoelii nigeriensis infected in Swiss mice (Mus musculus) assessed as curated mice (Mus musculus) at 96 mg/kg, peroral for 4 days. It is filed as functional, organism-based. Also noted: dose 96 mg/kg. In short, it runs like this: (§2)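 Swiss mice of either sex (20 ± 2 g) inoculated intraperitoneally with 1 × 10⁶ MDR P. yoelii nigeriensis parasites on day 0. Five mice per dose group, dosed orally in groundnut oil (0.1 mL), in two divided doses daily from day 0 to 3. Thin blood smears read on day 4, then twice weekly to day 28. Mice without patent infection by day 28 counted as cured. β-Arteether was the positive control.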

Data set [4] has as its system Plasmodium yoelii nigeriensis. As to the kind of experiment: Antimalarial activity against multidrug-resistant Plasmodium yoelii nigeriensis infected in Swiss mice (Mus musculus) assessed as curated mice (Mus musculus) at 48 mg/kg, peroral for 4 days. It is filed as functional, organism-based. Also noted: dose 48 mg/kg. In short, it runs like this: as §2
Data set [5] in a line: Lipophilicity, log P of the compound. Format: physicochemical. Conditions: octanol/water.
Data set [6] concerns Plasmodium yoelii nigeriensis. Put plainly: Antimalarial activity against multidrug-resistant Plasmodium yoelii nigeriensis infected in Swiss mice (Mus musculus) assessed as suppression of parasitaemia at 24 mg/kg, peroral for 4 days relative to control. It is filed as functional. To be noted: route oral. In short, it runs like this: as §1

Each structure is given as a SMILES string. The source made the active and inactive calls. The calls are words filed in the database; no cut-off is given here.

One may read the logP as the decadic logarithm of the partition coefficient of the neutral form, usually between octanol and water. Lower therefore signals a more hydrophilic compound. In the case of `C=C(c1ccc2c(c1)Cc1ccccc1-2)C1CCC2(CC1)COC(Nc1cccc(C(F)(F)F)c1)OO2` (stereo not drawn), the Activity in data set [1] and in data set [2] was 100% each time. Besides, in data set [3], the result was Active. The outcome in data set [4] was inactive. In data set [5], the logP came to 7.25.

As for `C=C(c1ccc2c(c1)Cc1ccccc1-2)C1CCC2(CC1)COC(Nc1ccc(C)cc1)OO2` (stereo not drawn), the Activity in data set [1] and in data set [2] was 100% in each case. Also, the result in data set [3] was Active. This compound returned a logP in data set [5] of 6.81.

Regarding `C=C(c1ccc2ccccc2c1)C1CCC2(CC1)COC(Nc1ccccc1)OO2` (stereo not drawn), the Activity in data set [1] and in data set [2] was 100% throughout. Also, the outcome in data set [3] was Active. The log partition coefficient (logP) in data set [5] was determined as 5.59.

As for `C=C(c1cccc2ccccc12)C1CCC2(CC1)COC(Nc1ccccc1-c1ccccc1)OO2` (stereo not drawn), the Activity in data set [1] and in data set [2] was 100% each time. Besides, the result in data set [3] was Active. The logP in data set [5] stood at 7.26.

Regarding `C=C(c1ccc2ccccc2c1)C1CCC2(CC1)COC(Nc1cc(Cl)cc(Cl)c1)OO2` (stereo not drawn), the Activity in data set [1] and in data set [2] was 100% throughout. Moreover, the outcome in data set [3] was Active. In data set [5], this compound returned a logP of 6.71.

With `C=C(c1ccc2c(c1)Cc1ccccc1-2)C1CCC2(CC1)COC(Nc1ccc(OC)cc1)OO2` (stereo not drawn), the Activity in data set [1] and in data set [2] was 100% throughout. In addition, the outcome in data set [3] was Active. The outcome in data set [4] was inactive. Further, the logP in data set [5] came to 6.2.

Regarding `C=C(c1cccc2ccccc12)C1CCC2(CC1)COC(Nc1cc(Cl)cc(Cl)c1)OO2` (stereo not drawn), the Activity in data set [1] and in data set [2] was 100% each time. Further, the outcome in data set [3] was Active. In data set [5], the logP is 6.71.

As for `C=C(c1cccc2ccccc12)C1CCC2(CC1)COC(Nc1ccc(OC)cc1)OO2` (stereo not drawn), the Activity in data set [1] and in data set [2] was 100% in each case. Moreover, the result in data set [3] was Active. The log partition coefficient (logP) in data set [5] turned out to be 5.46.

For `CCO[C@H]1O[C@@H]2O[C@@]3(C)CC[C@H]4[C@H](C)CC[C@@H]([C@H]1C)[C@@]24OO3` [ARTEMOTIL], the Activity in data set [2] and in data set [6] was 100% throughout. The result in data set [4] was Active.

Take `C=C(c1cccc2ccccc12)C1CCC2(CC1)COC(Nc1ccc(Cl)cc1)OO2` (stereo not drawn): the Activity in data set [1] and in data set [2] was 100% each time. The same compound had a logP in data set [5] of 6.15.

Consider `C=C(c1cccc2ccccc12)C1CCC2(CC1)COC(Nc1ccc(C)cc1)OO2` (stereo not drawn), for which the Activity in data set [1] and in data set [2] was 100% in each case. Moreover, the logP in data set [5] was found to be 6.08.

As for `C=C(c1ccc2ccc3ccccc3c2c1)C1CCC2(CC1)COC(Nc1ccccc1-c1ccccc1)OO2` (stereo not drawn), the Activity is 100% in data set [1] and 74.36% in data set [2]. Further, the outcome in data set [3] was Active. Moreover, the result in data set [4] was inactive. In data set [5], the logP turned out to be 8.26.

Regarding `C=C(c1ccc2ccccc2c1)C1CCC2(CC1)COC(Nc1ccc(C)cc1)OO2` (stereo not drawn), the Activity in data set [1] and in data set [2] was 100% in each case. Further, in data set [3], the outcome was Active. In data set [5], this compound showed a logP of 6.08.

Turning to `C=C(c1ccc2ccc3ccccc3c2c1)C1CCC2(CC1)COC(Nc1cccc(C(F)(F)F)c1)OO2` (stereo not drawn), the Activity in data set [1] and in data set [2] was 100% throughout. The outcome in data set [3] was Active. Moreover, the result in data set [4] was inactive. Further, the logP in data set [5] worked out at 7.51.

Regarding `C=C(c1ccc2ccc3ccccc3c2c1)C1CCC2(CC1)COC(Nc1ccc(C)cc1)OO2` (stereo not drawn), the Activity in data set [1], in data set [2] and in data set [6] was 100% in each case. For the same compound, the outcome in data set [3] and in data set [4] was Active. Besides, the logP in data set [5] stood at 7.07.

`C=C(c1ccc2ccc3ccccc3c2c1)C1CCC2(CC1)COC(Nc1cc(Cl)cc(Cl)c1)OO2` (stereo not drawn): the Activity in data set [1] was determined as 100%; in data set [2], 62.5%. Moreover, in data set [3], the outcome was Active. Further, in data set [5], the logP amounted to 7.7.

As for `C=C(c1ccc2ccc3ccccc3c2c1)C1CCC2(CC1)COC(Nc1ccccc1)OO2` (stereo not drawn), the Activity in data set [1], in data set [2] and in data set [6] was 100% each time. In data set [3], the result was Active. In data set [5], the logP stood at 6.59.

As to `C=C(c1ccc2ccc3ccccc3c2c1)C1CCC2(CC1)COC(Nc1ccc(OC)cc1)OO2` (stereo not drawn), the Activity in data set [1] and in data set [2] was 100% in each case. Further, the result in data set [3] was Active. The lipophilicity (logP) in data set [5] turned out to be 6.46.

For `C=C(c1ccc2c(c1)Cc1ccccc1-2)C1CCC2(CC1)COC(Nc1ccccc1)OO2` (stereo not drawn), the Activity in data set [1] and in data set [2] was 100% in each case. Further, the result in data set [3] was Active. Moreover, the logP in data set [5] was found to be 6.33.

Regarding `C=C(c1ccc2ccccc2c1)C1CCC2(CC1)COC(Nc1cccc(C(F)(F)F)c1)OO2` (stereo not drawn), the Activity in data set [1] and in data set [2] was 100% throughout. Besides, the result in data set [3] was Active. Further, the logP in data set [5] was 6.51.

`C=C(c1ccc2c(c1)Cc1ccccc1-2)C1CCC2(CC1)COC(Nc1ccccc1-c1ccccc1)OO2` (stereo not drawn): in data set [1], the Activity is recorded as 100%. For the same compound, in data set [3], the result was inactive. The compound further returned a lipophilicity (logP) in data set [5] of 8.

On to `C=C(c1ccc2ccc3ccccc3c2c1)C1CCC2(CC1)COC(Nc1ccc(Cl)cc1)OO2` (stereo not drawn), for which the Activity was determined as 100% in data set [1] and 76.9% in data set [2]. Moreover, in data set [3], the outcome was Active. Further, the lipophilicity (logP) in data set [5] was 7.14.

Regarding `C=C(c1ccc2ccccc2c1)C1CCC2(CC1)COC(Nc1ccc(OC)cc1)OO2` (stereo not drawn), the Activity in data set [1] and in data set [2] was 100% throughout. For the same compound, in data set [3], the result was Active. Besides, the logP in data set [5] is 5.46.

`C=C(c1ccc2ccccc2c1)C1CCC2(CC1)COC(Nc1ccccc1-c1ccccc1)OO2` (stereo not drawn): the Activity in data set [1] and in data set [2] was 100% each time. Moreover, the result in data set [3] was Active. This compound yielded a logP in data set [5] of 7.26.

As to `C=C(c1ccc2ccccc2c1)C1CCC2(CC1)COC(Nc1ccc(F)cc1)OO2` (stereo not drawn), the Activity in data set [1], in data set [2] and in data set [6] was 100% each time. Besides, the result in data set [3] was Active. In addition, the logP in data set [5] was 5.75.

On to `C=C(c1ccc2c(c1)Cc1ccccc1-2)C1CCC2(CC1)COC(Nc1ccc(C(F)(F)F)cc1)OO2` (stereo not drawn), for which the Activity in data set [1] and in data set [2] was 100% each time. The result in data set [3] was Active. The same compound showed a logP in data set [5] of 7.25.

As to `C=C(c1ccc2c(c1)Cc1ccccc1-2)C1CCC2(CC1)COC(Nc1cc(Cl)cc(Cl)c1)OO2` (stereo not drawn), the Activity in data set [1] came out at 100%. The outcome in data set [3] was inactive. Moreover, in data set [5], the logP turned out to be 7.44.

For `C=C(c1ccc2c(c1)Cc1ccccc1-2)C1CCC2(CC1)COC(Nc1ccc(F)cc1)OO2` (stereo not drawn), the Activity in data set [1] and in data set [2] was 100% in each case. The outcome in data set [3] was Active. The logP in data set [5] came to 6.48.

Turning to `C=C(c1cccc2ccccc12)C1CCC2(CC1)COC(Nc1ccccc1)OO2` (stereo not drawn), the Activity in data set [1] and in data set [2] was 100% each time. Besides, the outcome in data set [3] was Active. In data set [5], this compound had a logP of 5.59.

Take `C=C(c1cccc2ccccc12)C1CCC2(CC1)COC(Nc1cccc(C(F)(F)F)c1)OO2` (stereo not drawn): the Activity in data set [1] and in data set [2] was 100% each time. The result in data set [3] was Active. The logP in data set [5] came out at 6.51.

Turning to `C=C(c1cccc2ccccc12)C1CCC2(CC1)COC(Nc1ccc(C(F)(F)F)cc1)OO2` (stereo not drawn), the Activity in data set [1] and in data set [2] was 100% in each case. Also, the result in data set [3] was Active. Also, the logP in data set [5] is 6.51.

Regarding `C=C(c1ccc2c(c1)Cc1ccccc1-2)C1CCC2(CC1)COC(Nc1ccc(Cl)cc1)OO2` (stereo not drawn), the Activity in data set [1] worked out at 100%. The outcome in data set [3] was Active. In addition, the logP in data set [5] came out at 6.88.

Turning to `C=C(c1cccc2ccccc12)C1CCC2(CC1)COC(Nc1ccc(F)cc1)OO2` (stereo not drawn), the Activity in data set [1] and in data set [2] was 100% throughout. The result in data set [3] was Active. Also, in data set [5], the logP was determined as 5.75.

For `C=C(c1ccc2ccc3ccccc3c2c1)C1CCC2(CC1)COC(Nc1ccc(F)cc1)OO2` (stereo not drawn), the Activity in data set [1] and in data set [2] was 100% each time. Also, in data set [3], the outcome was Active. Also, the logP in data set [5] was 6.74.

Regarding `C=C(c1ccc2ccc3ccccc3c2c1)C1CCC2(CC1)COC(Nc1ccc(C(F)(F)F)cc1)OO2` (stereo not drawn), the Activity in data set [1] came to 100%; in data set [2], 82.22%. In data set [3], the outcome was Active. In addition, the outcome in data set [4] was inactive. Moreover, the log partition coefficient (logP) in data set [5] came out at 7.51.
